Data: ChEMBL document CHEMBL3739295, “Cadinane-Type Sesquiterpenoids from Heterotheca inuloides: Absolute Configuration and Anti-inflammatory Activity” (J Nat Prod, 2015)
The source made the active and inactive calls. The rule behind the calls is not given here.

Legend:
Mus musculus [1] = assay: Anti-inflammatory activity in TPA-induced mouse ear edema model assessed as inhibition of ear edema at 1 umol/ear; assay type: functional
Procedure, shortened: (§1)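 In vivo 12-O-tetradecanoylphorbol 13-acetate (TPA)-induced ear edema in mice. Animals were handled under Mexican Official Norm MON-062-Z00-1999.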

Mus musculus [2] = assay: Anti-inflammatory activity in TPA-induced mouse ear edema model assessed as inhibition of ear edema; assay type: functional, organism-based; procedure, shortened: as §1

SMILES	inhibition (INH) (Mus musculus [1])	IC50 (Mus musculus [2])	inhibition (Mus musculus [1])
Cc1cc2c(C(C)C)ccc(C=O)c2cc1O	43.14%	> 228 µg	
COc1c(C(C)C)cc(C)c2ccc(C)cc12	15.32%	> 1 µmol	
CC1=CC[C@H](C(C)C)c2cc(C(=O)O)ccc21	12.93%	> 1 µmol	
CC(C)[C@H]1CC[C@@](C)(O)c2ccc(C(=O)O)cc21		> 1 µmol	Active
Cc1ccc2c(c1)C(=O)C(C(C)C)=C[C@@]2(C)O		> 1 µmol	Active
CC1=CC[C@H](C(C)C)[C@H]2C=C(C(=O)O)CC=C12		> 1 µmol	inactive
CC1=C[C@](O)(C(C)C)C(=O)c2cc(C)c(O)cc21		> 1 µmol	Active
CC1=C2CCC(C(=O)O)=C[C@@H]2[C@@H](C(C)C)CC1	21.51%	> 1 µmol	
